Hits are enriched below; roughly 10% of the tested compounds scored in any of these assays.
Diaphorase act = activates diaphorase or chemically reduces, flagging diaphorase assay artifacts | activation factor at 20 µM | 190,000 tested, 0.005% active | Diaphorase/resazurin coupled assay, resorufin fluorescence, 16 min; active compounds read high; 1 = vehicle wells, 0 = NADH-free wells;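 active = diaphorase activity raised at least twofold by the compound at 20 µM; inactive = activation factor below 2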
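test system = bacterial diaphorase enzyme (C. kluyveri) | quantity = enzyme 0.07 U/mL final | reagent = NADH substrate 0.114 mM plus resazurin dye 0.1 mM, final | incubation = 16 min enzyme reaction, ambient temperature | buffer or medium = HEPES pH 7.4 buffer with MgCl2 and Tween 20 | signal = fluorescence of resorufin, 544 nm excitation, 590 nm emission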
WT yeast gro inh = growth inhibition of WT yeast, mitochondrial fusion screen. mitochondrial fusion phenotypic screen, WT strain. inhibition, % at 10 µM. 190,000 tested, 2.1% active. AID 1362; in the data active = inhibition above about 58%; tested in S. cerevisiae
PMI act satM6P = activators of human phosphomannose isomerase at near-saturating mannose 6-phosphate | P34949 | coupled PMI enzyme assay, resazurin fluorescence, 20 min; active compounds read high; 1 = untreated enzyme, 0 = substrate-free blank | activation factor at 20 µM | 190,000 tested, 0.34% active;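 active = activation factor of 2 or more at 20 µM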
Target sequence (P34949 whole entry, looked up): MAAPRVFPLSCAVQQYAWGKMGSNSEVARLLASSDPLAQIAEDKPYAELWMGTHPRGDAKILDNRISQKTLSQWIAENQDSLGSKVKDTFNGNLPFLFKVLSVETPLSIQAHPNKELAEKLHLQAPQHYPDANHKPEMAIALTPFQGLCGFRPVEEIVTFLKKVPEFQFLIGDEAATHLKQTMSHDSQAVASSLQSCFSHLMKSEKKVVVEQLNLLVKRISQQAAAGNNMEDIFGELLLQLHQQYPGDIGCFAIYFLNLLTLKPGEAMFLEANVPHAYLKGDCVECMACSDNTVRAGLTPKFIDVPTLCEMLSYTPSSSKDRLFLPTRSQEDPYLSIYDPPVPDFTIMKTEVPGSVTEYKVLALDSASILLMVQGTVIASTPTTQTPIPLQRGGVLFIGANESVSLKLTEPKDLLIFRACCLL
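Material: human phosphomannose isomerase with PGI, G6PDH, diaphorase coupling enzymes; amount: PMI at 15 ng/mL final; also added: Mannose-6-phosphate 1.0 mM (near-saturating) plus 0.22 mM NADP+; incubation: enzyme reaction with compound 20 min at room temperature; signal: resorufin fluorescence (Ex 544/Em 590 nm) from resazurin via diaphorase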
L major viab = inhibitors of Leishmania major promastigote growth; inhibition, % at 10 µM; AID 1063; 200,000 tested, 9% active; Leishmania major promastigotes, resazurin fluorescence viability; in the data active = inhibition above about 50%;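 note: promastigotes grown with compound for 44 hours at 28 °C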
PMI act = activators of human phosphomannose isomerase; P34949; purified human PMI, coupled resazurin fluorescence, 20 min; active compounds read high; 1 = vehicle control, 0 substrate-free wells; activation factor at 20 µM; 190,000 tested, 0.005% active; AID 1214;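 active = activation factor of 2 or more at 20 µM, relative to plate controls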
Starred values were filed as active, the others as inactive; . = not tested or not shown.

SMILES | Diaphorase act | WT yeast gro inh | PMI act satM6P | L major viab | PMI act
CCN(CC)c1ccc(C(=S)NCc2ccccc2)cc1 | 0.9 | 67* | 0.8 | -2 | 0.7
CCC(=NCc1ccc(Cl)c(Cl)c1)c1nc(-c2ccco2)oc1O | 0.8 | 67* | 0.9 | 25 | 0.9
C/C(=N\NC(=O)C1COc2ccccc2O1)c1ccccn1 (stereo not drawn) | 0.9 | 49 | 1 | 99* | 0.8
c1ccc(-c2nnc(N3CCN(c4ccccn4)CC3)c3ccccc23)cc1 | 0.7 | 12 | 0.8 | 33 | 0.8
Cc1ccc(N2C(=S)N=C(Nc3ccccc3C)C23CCOC(C)(C)C3)cc1 (stereo not drawn) | 1 | 3 | 0.9 | 23 | 1
CC(C)c1ccccc1NC(=O)c1cccc(NC(=O)c2ccccc2)c1 | 0.8 | 19 | 1 | 91* | 0.9
Cc1ccc(S(=O)(=O)NNC(=O)c2cccs2)c(C)c1 | 0.9 | 0 | 1.1 | -4 | 1.1
Cc1cc(Cl)c(OCCCCN2CCOCC2)c(Br)c1 | 0.9 | 4 | 1.1 | 98* | 1
CCOc1ccccc1NC(=S)/C(=C(\[O-])c1ccc2c(c1)OCCO2)[n+]1ccc(CC)cc1 | 0.8 | 20 | 0.8 | -3 | 0.7
O=C(CN1C(=O)NC2(CCCCCCC2)C1=O)N1CCc2ccccc2C1 | 0.9 | -3 | 0.9 | 68* | 1
O=C(Cc1cccs1)N1CCN(c2ccc([N+](=O)[O-])cc2)CC1 | 1 | -3 | 1 | 7 | 1
Cc1ccc2[nH]c3c(N4CCN(Cc5ccccc5)CC4)ncnc3c2c1 | 1 | 25 | 1 | 57* | 1
COc1ccc(N2CCN(C(CNC(=O)C(=O)NCCCn3ccnc3)c3ccco3)CC2)cc1 (stereo not drawn) | 0.9 | 2 | 0.9 | 7 | 1
O=C(c1cccs1)N(Cc1cccc(Cl)c1)C1CCS(=O)(=O)C1 (stereo not drawn) | 0.9 | -13 | 1 | -2 | 1
COC(=O)c1c(NC(=O)c2c(-c3ccccc3Cl)noc2C)sc2c1CCC2 | 0.9 | 75* | 1 | 3 | 1
Cc1ccc(Cl)cc1NC(=S)N(Cc1ccccc1)Cc1cccnc1 | 0.9 | 19 | 1 | 99* | 1
CC(C)Cc1nnc(NC(=O)CCC(=O)N2CCN(S(=O)(=O)c3ccccc3)CC2)s1 | 0.9 | 0 | 1.1 | 52* | 1.1
Cc1ccc(C(=O)OCC(=O)N(C)C2CCS(=O)(=O)C2)cc1[N+](=O)[O-] (stereo not drawn) | 1.1 | -4 | 1.1 | 0 | 1.1
CCOc1ccc(S(=O)(=O)Nc2nc3ccccc3nc2Nc2ccc(N3CCOCC3)cc2)cc1 | 0.6 | 8 | 0.9 | 8 | 0.8
COc1ccc(-c2cc(=O)[nH][nH]2)cc1OC | 0.9 | -31 | 0.9 | 84* | 0.9
COc1ccc([N+](=O)[O-])cc1N(CC(=O)NCCC1=CCCCC1)S(C)(=O)=O | 1 | -7 | 1.1 | 71* | 1
Cc1cc(C)n(Cc2ccc(NC(=O)c3ccc(COc4ccccc4Br)cc3)cc2)n1 | 0.9 | 35 | 0.9 | 56* | 0.9
O=S(=O)(c1cccc2cccnc12)N1CCc2ccccc21 | 0.9 | 12 | 1 | 1 | 1.1
CCOc1ccc(/C=N/Nc2cc(=O)n(C)c(=O)n2C)cc1 | 0.8 | 11 | 0.5 | 71* | 0.9
COc1ccc(CCNC(=O)COC(=O)/C=C/c2cc(OC)c(OC)c(OC)c2)cc1OC | 0.9 | -20 | 1 | -1 | 1.1
SMILES | Diaphorase act | WT yeast gro inh | PMI act satM6P | L major viab | PMI act
Cc1cccc(C)c1NC(=O)CN(c1ccccn1)S(=O)(=O)c1ccc(F)cc1 | 0.9 | 4 | 1 | 0 | 1
O=C(CN1CCSCC1)N/N=C/c1ccccc1F | 0.8 | -43 | 0.9 | -2 | 0.9
CC(Oc1cccc(Cl)c1)C(=O)Nc1ccncc1 (stereo not drawn) | 1 | -15 | 0.9 | -2 | 0.9
COc1ccc(NC(=S)NCCc2c[nH]c3ccccc23)cc1 | 0.8 | -18 | 1 | 12 | 1
Cc1nnc(SCC(=O)NC(C)(C)C)n1NCc1c(F)cccc1Cl | 0.9 | -9 | 1 | -3 | 1
O=C(N/N=C\c1cc(Br)cs1)C1COc2ccccc2O1 (stereo not drawn) | 1 | 2 | 0.9 | 53* | 0.9
O=C1N(c2cccc3ccccc23)C(c2ccccc2)N2CCCN12 (stereo not drawn) | 0.9 | -2 | 1 | 2 | 1.1
CCOC(=O)C(NCCc1ccccc1F)(NC(C)=O)C(F)(F)F (stereo not drawn) | 1 | -16 | 1.1 | -8 | 0.9
Cn1c(-c2cccc([N+](=O)[O-])c2)cnc1NCc1ccc(C#N)cc1 | 0.9 | 5 | 1 | 33 | 1
Cc1ccc(NC(=O)Cn2c(O)c(N=NC(=O)c3cc4ccccc4cc3O)c3ccccc32)cc1 | 1 | 3 | 1.1 | -9 | 0.9
CCc1cccc2c1NC(=O)C2(O)CC(=O)c1cccs1 (stereo not drawn) | 0.9 | -7 | 1 | -6 | 1
CCCCOC(=O)C[N+](C)(C)CCOC1CC2CCC1(C)C2(C)C (stereo not drawn) | 1 | 18 | 1 | 69* | 1
Cc1cc(C)nc(NC(=O)/C=C/c2ccccc2Cl)c1 | 0.8 | 64* | 1 | 7 | 0.9
COc1ccc(Cl)c2c1[nH]c1nc(SCc3ccccn3)nnc12 | 0.6 | 7 | 0.9 | 52* | 0.9
O=C(Cn1c(=O)oc2cc(S(=O)(=O)N3CCCC3)ccc21)N1CCc2ccccc2C1 | 0.8 | -5 | 0.9 | 100* | 0.8
CCc1nnc(NC(=O)c2cccnc2SC)s1 | 1 | 1 | 1 | -4 | 1
C=CCc1cc(Cl)ccc1OCCOCCNC(C)CC (stereo not drawn) | 0.9 | 18 | 1 | 90* | 1
C=CCOc1ccc(Br)cc1CNCCCN1CCOCC1 | 1.1 | -10 | 1.2 | 12 | 1.1
Cc1cc(Cl)cc(C)c1OCCCCN1CCOCC1 | 0.9 | 32 | 1 | 100* | 1
COc1cc2c(cc1C1NC(=S)NC(C)=C1C(N)=O)CCCC2 (stereo not drawn) | . | 0 | . | -1 | .
COc1cc(C=C(c2nc3ccccc3s2)c2nc3ccccc3s2)cc(OC)c1O | 0.8 | 74* | 0.5 | 95* | 0.8
CCc1nc(SCC(=O)Nc2nnc(CC(C)C)s2)n[nH]1 | 1 | 2 | 0.9 | -4 | 0.9
O=C(NCc1ccncc1)C(=O)NCC(c1ccco1)N1CCN(c2ccccc2)CC1 (stereo not drawn) | 0.9 | 13 | 1 | 4 | 1.1
COc1ccc(N2CCN(C(CNC(=O)C3CCCCC3)c3cccnc3)CC2)cc1 (stereo not drawn) | 0.9 | 29 | 1 | 87* | 1
COc1ccc(-c2[nH]c(-c3ccc4c(c3)OCO4)nc2-c2ccccc2)cc1 | 0.7 | 71* | 0.8 | 65* | 0.8

Bioassay records as filed in PubChem BioAssay.
